According to ChEMBL document CHEMBL1149852, “Antimycobacterial serratamolides and diacyl peptoglucosamine derivatives from Serratia sp” (2008):

Experiments:
Format in all cases: functional
[1] = tested on: Mycolicibacterium diernhoferi; assay: Antimycobacterial activity against Mycobacterium diernhoferi
Procedure, shortened: (§1)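 Broth microdilution MIC. Purified compound given as serial 2-fold dilutions in Mueller-Hinton broth in 96-well plates. Inoculum made by scraping colonies from EBS agar plates (EBS: casein peptone 0.5%, glucose 0.5%, meat/yeast extract 0.1% each, 50 mM HEPES, pH 7.0) into EBS medium, then added to 5 × 10^5 CFU/mL. MIC taken as lowest concentration inhibiting 99% of inoculum.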

[2] = tested on: Mycolicibacterium smegmatis; assay: Antimycobacterial activity against Mycobacterium smegmatis; procedure, shortened: as §1
Mycolicibacterium phlei = assay: Antimycobacterial activity against Mycobacterium phlei; procedure, shortened: as §1

Measured: MIC

CCCCCCCCCCCCCCC(=O)N[C@H](C(=O)O[C@H]1O[C@H](CO)[C@@H](O)[C@H](O)[C@H]1NC(=O)CCC)C(C)C
180 µM: all assays above

CCCCCCCCCCCCCC(=O)N[C@H](C(=O)O[C@H]1O[C@H](CO)[C@@H](O)[C@H](O)[C@H]1NC(=O)CCC)C(C)C
180 µM: all assays above

CCCCCCC/C=C\CCCCCCC(=O)N[C@H](C(=O)O[C@H]1O[C@H](CO)[C@@H](O)[C@H](O)[C@H]1NC(=O)CCC)C(C)C
180 µM: all assays above

CCCCCCC[C@@H]1CC(=O)N[C@@H](CO)C(=O)O[C@H](CCCCCCC)CC(=O)N[C@@H](CO)C(=O)O1 [SERRATAMOLIDE A]
180 µM: all assays above

CCCCCC/C=C\C[C@@H]1CC(=O)N[C@@H](CO)C(=O)O[C@H](CCCCCCC)CC(=O)N[C@@H](CO)C(=O)O1 [SERRATAMOLIDE B]
180 µM: all assays above

CCCCCCCCC[C@@H]1CC(=O)N[C@@H](CO)C(=O)O[C@H](CCCCCCC)CC(=O)N[C@@H](CO)C(=O)O1 [SERRATAMOLIDE C]
180 µM: all assays above

CCCCCCCC[C@@H]1CC(=O)N[C@@H](CO)C(=O)O[C@H](CCCCCCC)CC(=O)N[C@@H](CO)C(=O)O1 [SERRATAMOLIDE D]
180 µM: all assays above

CCCCCCC[C@@H]1CC(=O)N[C@@H](CO)C(=O)O[C@H](CCCCC)CC(=O)N[C@@H](CO)C(=O)O1 [SERRATAMOLIDE E]
180 µM: all assays above

CCCCCCC[C@@H]1CC(=O)N[C@@H](CO)C(=O)O[C@H](CCCCCC)CC(=O)N[C@@H](CO)C(=O)O1 [SERRATAMOLIDE F]
180 µM: all assays above
